B1: tRNA (parent)
chain: GUUCCGUUGGCGUAAUGGUAACGCGUCUCCCUCCUAAGGAGAAGACUGCGGGUUCGAGUCCCGUACGGAACG

Variants at the floor of the assay were thinned out.

Variants of B1 are the subject of this data set. Description: yeast fitness relative to wild type (ratio to wild type); higher = fitter; tRNA-Arg(CCU), competitive growth, 37 C, YPD. A digest of the protocol:
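Genotype frequency changes were the basis for Darwinian fitness relative to wild type. The frequencies came from 100-nucleotide paired-end sequencing of gene amplicons from the start population and each end population of pooled yeast strains with tRNA-Arg(CCU) gene variants at the native locus. Competition ran in YPD at 37°C for 24 hours in six replicates, genotypes needed ≥ 100 starting reads, and estimates < 0.5 were set to 0.5.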
In the case of GUUCCGUUGGCGUAAUGGUAACGCGUCUCCCUCCUAAGGAGAAGACUGCGGGUUUGAGACCCGUACGGAUCG [C55U U59A A70U], the yeast fitness is 0.524.
Consider GUUCCGUUCGCGUAAUGGUAACGCGUCGCCCUCCUAAGGAGAAGACUGCGGGUUGGAGUCCCGUACGGUACG [G9C U28G C55G A69U], for which the yeast fitness is at most 0.5.
As for GUUCCGUUGGCGUAAUGGUAACGCGUCUCUCUCCUAAGGAGCAGACUGCGGGUUCGAGUCCGGUAGGGAACG [C30U A42C C62G C66G], the yeast fitness is at most 0.5.
As for GUUCCGAUGGCGUAAUGGUACCGCGUCUUCCUCCUAGGGAGAAGACUGCGGGUUCGGGUCCCGUACGGAACG [U7A A21C C29U A37G A57G], the yeast fitness was at most 0.5.
GUUCCGUUGGCGUAAUGGUAACGCGUCUCCCUCCUAAGGAGCAGACUGCGGGUUCGAGUCCCGCACGGAUCG [A42C U64C A70U]: the yeast fitness was 1.12.
For the variant GUUCCGAUGGCGUAAUGCUAACGCGUCUCCCUCCCAAGGAGAAGACUGCGGGUUCGAGUCCCGUACGGAUCG [U7A G18C U35C A70U], the yeast fitness was at most 0.5.
As to GUUCCGUUGGCGUAAUGGUAACCAGUCUCCCUCCUAAGGAGAAGACUGAGGGUCCGAGUCCCGUACGGAACG [G23C C24A C49A U54C], the yeast fitness was determined as 0.655.
The value for GUUCCGUUGGCGUAAUGGUAACGCGUCUUCCUCCUCAGGAGAAGACUGCGGGUUCGUGUCCCGUACGGAACG [C29U A36C A57U] was at most 0.5; that for GUUCCCUUGGGGUUAUGGUGAUGCGUCUCCCUCCUAAGGAGAAAACUGCGGGUUAGAGUCCCGUACGGAACG [G6C C11G A14U A20G C22U G44A C55A] was at most 0.5.
Consider GUUCCGUUGGCGUAAUGGUACCGCGUCUCCCACCUAAGGAGAAGAAUGCGGGUUCGAGUCCCGUACGGAACG [A21C U32A C46A], for which the yeast fitness was determined as 0.744.
On to GUUCCGUUGGCGUAAUGGUAACGCGUCUCCCUCCUAAGGAAAAGACUGCGGGUUCGAGACCCGUACGGAACG [G41A U59A], for which the yeast fitness came out at 0.826.
With GUUCCGUUGGCGUAAUGGUAACGCGUCUCCCUCCUAAGGAGAAGACUGCGGGUUGGAGUCCCGCACGGAACG [C55G U64C], the yeast fitness worked out at 0.679.
As for GUUCCGUUGGCGUAAUGGUAACGCGUCUCCCUCCAAAGGAGACGAUUGCGGGUUCGAGUCCCGUACGGAACG [U35A A43C C46U], the yeast fitness is at most 0.5.
Consider GUUGCGUUGGCGUAAUGGUAACGCGGCUCCCUCCUAAGCAGAAGACUACGGGUUCGAGUCCCGUACGGAACG [C4G U26G G39C G48A], for which the yeast fitness is 0.611.
Turning to GUUCCGUUGGCGUAAUGGUAACGCGUCUCCCUCCUAAGGAGAAGGAUGCGGGUUCGAGUCCCGUACGGAACG [A45G C46A], the yeast fitness was determined as 0.916.
Consider GUUCUGUUGGUGUAAUGGUAACGCGUCUCCCUCCUAAGGAGAAGUCUGCGGGUUCGAGUCCCGUACGGACCG [C5U C11U A45U A70C], for which the yeast fitness was 0.725.
Consider GUUCCGUUGGCGUAAUGGUAACGCGUCUCGCUCCUAAGGACAAGACUGCGGGUUCGAGUCCCGUACGGAUCG [C30G G41C A70U], for which the yeast fitness is at most 0.5.
GUUCCGUUGGCGUAAUGGUAACGUGUCUCCCUGUUAAGGAGAAGACUGCGGGUUCGAGUCCUGUACGGAACG [C24U C33G C34U C62U]: the yeast fitness is at most 0.5.
The value for GUUCAGUUGGCGUAAUGGUAACGCGUCUCCCUCCUAAGGAGACGACUGCGGGUUCGAGUCCCGUACGGUCCG [C5A A43C A69U A70C] was 0.769; that for GUUGCGUUGGCGUAACGGUAACGCGUGUCCCUCCUAAGGGGAAGACUACGGGUUAGCGUCCCGUACGGAACG [C4G U16C C27G A40G G48A C55A A57C] was at most 0.5.
For GUUCCGUUGGCGUAAUGGUAACGCGUCUCCCUCCUAAGGAGAAGACUCCGGGUUCGCGUCCCGUACGGAACG [G48C A57C], the yeast fitness was 0.594.
The value for GUUCCGUUGGCGUAAUGGUCACGCGUCUCCCUCCUAAGGAGAAGACUGAGGGUACGAAUACCGUACGGAACG [A20C C49A U54A G58A C60A] was 0.593; that for GUUCCGUUGGUGUAAUGGUAACGCGUCUCCCUCAUAAGGAGAAGACUGCGGGUUCGGGUCCCGUACGGAACG [C11U C34A A57G] was 0.548; that for GUUCCGUUGGCGUAAAGGUAACGCGUCUCCCUCCUAAGGAGAAGACUGCGGGUUCGAGUCCCGUCCGGAACG [U16A A65C] was 0.939.
As to GUUCCGUUGGCGUAAUGAUAACGCGUCUCCCUCCUAGGGAGAAGACUGCGGCUUCGAGUCACGUACGGAACG [G18A A37G G52C C61A], the yeast fitness is at most 0.5.
With GUUCCAUUGGCGUAAUGGUAACCCGUCUCCCUCCUAAGGAGAAGACUGCGGGUUCGAGUCUCGUACGGAACG [G6A G23C C61U], the yeast fitness is at most 0.5.
In the case of GUUCCGUUGGCGUAAUGGUAACGCGUUUCCCUCGUAAGGAGAAGUCUGCGGGUUCGAGUCCCGUACGGAACG [C27U C34G A45U], the yeast fitness turned out to be 0.511.
On to GUUCCGUUGGCGUAAUGGUAACGCGUCUCCCUCAUAAGGAGAAGACAGCGGGUUCGAGUCCCGUACGAAACG [C34A U47A G68A], for which the yeast fitness is at most 0.5.
Regarding GUUCCGUUGGCGUAAUGGUAACGAGUCUCUCUCCUGAGGAGAAGAAUGCGGGUUCGAGUCCCGUACGGAACG [C24A C30U A36G C46A], the yeast fitness came to 0.579.
The value for GUUCCGUUGGCGUAAUGGUAACGCGUCUCCCUUCUAAGGCGAAGACUGCGGGUUCGAGUGCCGUACGGAACG [C33U A40C C60G] was at most 0.5.
Turning to GUUCGGUUGGCGUAAUGGUUACGCAUCUCCCUCCUAAGGAAAAGACUGCGGGUUGGAGUCCCGUACGGAACG [C5G A20U G25A G41A C55G], the yeast fitness was at most 0.5.
In the case of GUUCCGUUGGCGUAAUGGUAACGCGUCUCCCUCCUAAGGUGAAGACUGCGGGUUAGUGUCCCGUACGGAACG [A40U C55A A57U] it was at most 0.5; in that of GUUCCGUUGGCGUAAUGGUAACGCGUCUCCCUCCUAAGAAGAUGACUGCGGGAUCGUGUCCCGUUCGGAACG [G39A A43U U53A A57U A65U], at most 0.5; in that of GUUGUGUUGGCGUAAUGGUAACGCGUCUCCCUCCUAAGGAGAACACUGCGGGUUCGAGUCCCAUACUGAACG [C4G C5U G44C G63A G67U], at most 0.5.
As to GUUUGGUUGGCGUAAUGGUAACGCGUCUGCGUCCUACGGAGAAGACUGCGGGUUCGGGUCCCGUAAGGAACG [C4U C5G C29G C31G A37C A57G C66A], the yeast fitness was at most 0.5.
GUUCCGUUGGCGUAAUCGUAACGCGUCUCCCUCCUAAGGAGAAGACUGCGGGUUCGAGUUCCGUACGGAACG [G17C C60U]: the yeast fitness worked out at 0.597.
With GUUCCGUUGGCGUAAUGGUGACGCGUCUCCCUCCUAAGGAGAAGACUGUGGGUUCGAGUCCCGUAUGGACCG [A20G C49U C66U A70C], the yeast fitness was at most 0.5.

Source of the values: the RNAGym collection of RNA variant scans (doi:10.1126/science.aae0568).
